Experimental data as given in ChEMBL document CHEMBL4513216, “Probing the Open Global Health Chemical Diversity Library for Multistage-Active Starting Points for Next-Generation Antimalarials” (ACS Infect Dis, 2020).

Experiment: Toxicity liver stage against HepG2, at 10uM
Assay type: cell-based
Parameters: test concentration 10 uM, cell line HepG2-A16-CD81EGFP
Conditions: human, HepG2-A16-CD81EGFP cells; read-out: INHIBITION
Procedure, shortened: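 Uninfected HepG2-A16-CD81EGFP cells, 3 × 10^3 per well, 1536-well, plated on prespotted compound at 10 μM final, parasite-free screening media added to match infected plates; puromycin 10 μM positive, DMSO 0.5% negative; run in parallel with 48 h PbLuc assay at 37 °C, 5% CO2; viability by CellTiter-Glo luminescence, normalized to controls.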
With `CC(C)N(CC1CCCN(Cc2ccon2)C1)C(=O)OC(C)(C)C` (stereo not given) the cytotoxicity at 10 µM was 7.09%. `O=C(NCCOc1ncc(Cl)cc1Cl)c1ccncc1` showed a cytotoxicity at 10 µM of 7.18%. With `COCCN1CC(=O)c2sc(NC(C)C)nc2C1` the cytotoxicity at 10 µM was -4.91%. For `OCCNc1nccc(-c2cn3nccc3nc2C2CCCCC2)n1`, the cytotoxicity at 10 µM was -0.085%. In the case of `COc1ccccc1S(=O)(=O)N1CCN(C)[C@@H]2CS(=O)(=O)C[C@@H]21`, the cytotoxicity at 10 µM is reported as 19.3%. In the case of `CCSCCNc1cc(C)nc2c(C)c(C)nn12`, the cytotoxicity at 10 µM is reported as 5.88%. For `CCOc1ccc(CN(CCOC)C(=O)c2ccncc2Cl)cc1`, the cytotoxicity at 10 µM was 5.82%. `CNc1ccnc(N2C[C@@H](C)[C@](O)(C3CC3)C2)n1` showed a cytotoxicity at 10 µM of -13.1%. Work on `CC(C)(O)CCc1cccc(C(=O)NCC2CN(S(C)(=O)=O)CCO2)c1` (stereo not given) yielded a cytotoxicity at 10 µM of 2.29%. `CCN1CC(CN(C)Cc2nc(-c3ccoc3)oc2C)CC1=O` (stereo not given) showed a cytotoxicity at 10 µM of -5.13%. In the case of `Cc1cccc(C)c1OC1CN(Cc2cnc(N3CCOCC3)nc2)C1`, the cytotoxicity at 10 µM is reported as 3.47%. Work on `c1ccc(CN2CCC(Nc3ncnc4c3CCNCC4)C2)cc1` (stereo not given) yielded a cytotoxicity at 10 µM of 8.03%. Molecule `O=C(O)[C@]12CN(CC3CCC3)C[C@H]1CN(c1cnccn1)C2` has a cytotoxicity at 10 µM of 8.16%. `O=C(NCC(O)c1ccc(F)cc1)C1CCN(C2CCCCC2)CC1` (stereo not given) gave a cytotoxicity at 10 µM of 5.67%. In the case of `Cn1ccnc1-c1nccn1-c1cccc(CN2CCCC2)c1`, the cytotoxicity at 10 µM is reported as -2.36%. Molecule `Cc1nc(O)cc(CCNC(=O)c2ccc(CN3CCCCC3)cc2)n1` has a cytotoxicity at 10 µM of 8.61%. With `COCCN(C)C[C@@H]1CN(C(=O)c2ccc(O)c(C)c2)C[C@@H]1CO` the cytotoxicity at 10 µM was -11.8%. Molecule `CN(C)S(=O)(=O)c1ccc(CNC(=O)c2cn3c(n2)CNCC3)cc1` has a cytotoxicity at 10 µM of 16.9%. `O=C(CCn1cnnn1)N1CCCC(CO)(CCc2ccccc2)C1` (stereo not given) showed a cytotoxicity at 10 µM of 5.26%. With `CCC(C)N(Cc1cccnc1)C(=O)c1ncccc1O` (stereo not given) the cytotoxicity at 10 µM was 14.9%. With `Cc1cc(C)c2[nH]c(=O)c(CN3CCCC(O)(CO)C3)cc2c1` (stereo not given) the cytotoxicity at 10 µM was -2.25%. For `Cc1c(C(=O)NCC2CCN(Cc3ccco3)C2)[nH]c2ccccc12` (stereo not given), the cytotoxicity at 10 µM was 6.32%. Work on `O=C1CN(CC[C@@H](O)c2ccccc2)CCN1c1ccccc1Cl` yielded a cytotoxicity at 10 µM of 1.29%. `Cc1sc2nc(CCN)nc(N3CCC(N4CCCC4)CC3)c2c1C` gave a cytotoxicity at 10 µM of -51.6%. In the case of `CC(C)N1CC2(CCC1=O)CCN(C(=O)c1cccc(F)c1F)CC2`, the cytotoxicity at 10 µM is reported as -18.5%. For `CCc1cc(CN(C)Cc2nc(-c3ccc(OC)cc3F)oc2C)on1`, the cytotoxicity at 10 µM was -3.4%. Molecule `Cc1[nH]ccc1C(=O)N1CCCC(c2nccn2Cc2cscn2)C1` (stereo not given) has a cytotoxicity at 10 µM of -17.5%. `Cc1nccc(CN2CCC(c3nnsc3S(C)(=O)=O)CC2)n1` gave a cytotoxicity at 10 µM of 2.86%. `CCNC(=O)N(C)C(c1cccc(F)c1)c1ccccn1` (stereo not given) showed a cytotoxicity at 10 µM of -11.6%. `COc1ccc(C(=O)N2CCCCC2c2nc(C)cs2)nn1` (stereo not given) gave a cytotoxicity at 10 µM of -6.77%. With `O=C(c1ccc(N2CCCC2)nn1)N1CCCC(n2cccn2)C1` (stereo not given) the cytotoxicity at 10 µM was -5.58%. `CCN(CC)C(=O)c1nnn(-c2ccc(C)cc2)c1C1CC1` gave a cytotoxicity at 10 µM of -8.35%. `Cn1ncc2c(=O)[nH]c(N3CCN(C(=O)c4ccsc4)CC3)nc21` gave a cytotoxicity at 10 µM of -6.17%. `Cc1nccn1CC1CCCN1S(=O)(=O)Cc1ccccc1` (stereo not given) showed a cytotoxicity at 10 µM of -18%. With `CC(O)CN1CCN(C(=O)c2ccc(N(C)C)nc2)CC1` (stereo not given) the cytotoxicity at 10 µM was -9.78%. In the case of `N#Cc1ccccc1OCCN1CCn2c(nnc2C2CC2)C1`, the cytotoxicity at 10 µM is reported as 2.94%. With `O=C(Cc1csc(-c2nnc[nH]2)n1)N1CCCC1Cn1cccn1` (stereo not given) the cytotoxicity at 10 µM was -2.48%. Molecule `CCCc1nc(CN2CCCC(Cn3cncn3)C2)no1` (stereo not given) has a cytotoxicity at 10 µM of -4.02%. Work on `Cc1cnn(CC2CCCN2C(=O)c2ccc3[nH]nnc3c2)c1` (stereo not given) yielded a cytotoxicity at 10 µM of 1.03%. `Cc1nc(C)n(CC2CCCN(CCNC(=O)OC(C)(C)C)C2)n1` (stereo not given) gave a cytotoxicity at 10 µM of 1.08%. Work on `CCC(CN1CCOCC1)n1cncc1-c1ccc2c(c1)CCCN2C` (stereo not given) yielded a cytotoxicity at 10 µM of 8.9%. `NCc1ccccc1Sc1ccc(O)cc1` gave a cytotoxicity at 10 µM of 1.31%. Molecule `Cc1c(Br)cccc1C(=O)NCC1CCNCC1` has a cytotoxicity at 10 µM of -16%. For `Cc1cnccc1-c1cnn(CCNC(=O)C(C)(C)C)c1C1CC1`, the cytotoxicity at 10 µM was -0.459%. `Cn1nnc2c1CCN(CC1CC1)C2COCc1ccccc1` (stereo not given) gave a cytotoxicity at 10 µM of 6.74%. Work on `Cc1ccc(CN2CCC3(CC2)C(=O)N(CC(C)C)CCN3C)o1` yielded a cytotoxicity at 10 µM of -0.508%. `Cc1nccn1CCC1CCNCC1` gave a cytotoxicity at 10 µM of -2.36%. `Cc1cnc(N2CC[C@H]3[C@H](C[C@@H](CN(C)C)N3C)C2)nc1` showed a cytotoxicity at 10 µM of 5.71%. In the case of `CN(C)CCNC(=O)[C@H]1C[C@H]2CN(c3ncccn3)C[C@H]2N1C`, the cytotoxicity at 10 µM is reported as 9.52%. With `O=C(c1ccsc1)N1CCc2c(COCC3CC3)cncc2C1` the cytotoxicity at 10 µM was 1.65%. Work on `Cc1cc(C(=O)N2CC[C@H]3[C@H](C[C@@H](CN4CCCC4)N3C)C2)c(C)o1` yielded a cytotoxicity at 10 µM of 9.97%. For `Cc1noc2nc(C3CCN(CC4=CCCOC4)CC3)cc(C(F)F)c12`, the cytotoxicity at 10 µM was 0.307%. `Cc1cccc(CN2C[C@@H]3COC[C@]3(CNC(=O)c3ccsc3)C2)n1` showed a cytotoxicity at 10 µM of -1.85%. In the case of `CN1CC(=O)N(c2cnn(C)c2)CC12CCN(Cc1cccnc1)C2` (stereo not given), the cytotoxicity at 10 µM is reported as -1.69%. Work on `Cc1ccc(-c2cc(C3=NC(=CN4CCN(C)CC4)NO3)[nH]n2)s1` yielded a cytotoxicity at 10 µM of -9.45%.
